Assay results as given in ChEMBL document CHEMBL3526153, “Metabolism of gambogic acid in rats: a rare intestinal metabolic pathway responsible for its final disposition” (Drug Metab Dispos, 2011).
Each block holds one compound with its values, some of them ahead of it.

Tests used:
[1] = Retention time of the compound in Sprague-Dawley rat bile treated with gambogic acid at 4 mg/kg, iv measured over 24 hrs by LC-DAD-MS/MS analysis; type: ADME, organism-based; design: dose 4 mg/kg, route intravenous; conditions: in vivo
Summary of the method: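 SD rats, n=4, bile-duct cannulated under chloral hydrate and allowed 1 h recovery. GA 4 mg/kg i.v.; bile collected on ice, pooled 0–24 h. C18 LC-DAD-MS/MS at 0.25 mL/min with acetonitrile gradient (38% to 80%) in 10 mM ammonium acetate, 40 °C, negative ESI.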

[2] = Drug level in rat liver microsomes assessed as CYP450-mediated compound formation treated with gambogic acid at 50 uM preincubated for 10 mins followed by NADPH addition measured after 1 hr by LC-DAD-MS/MS analysis; type: ADME
Summary of the method: (§1)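 GA 50 µM with rat liver microsomes 1.0 mg/mL in 0.1 M PBS pH 7.4, pre-incubated 10 min at 37 °C. Started with NADPH (6.0 mM final) and run 1 h at 37 °C. Controls lacked NADPH or microsomes; duplicate. Stopped with ice-cold acetonitrile, centrifuged, supernatant dried and reconstituted. Isocratic LC (65% acetonitrile), negative-ion ESI MS/MS.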

[3] = Drug level in Sprague-Dawley rat feces treated with gambogic acid at 4 mg/kg, iv measured over 24 hrs by LC-DAD-MS/MS analysis; type: ADME, organism-based; design: dose 4 mg/kg, route intravenous; conditions: in vivo
Summary of the method: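 SD rats (250 ± 20 g), n=4, given GA 4 mg/kg i.v. via tail vein in 2 mL; feces pooled 0–24 h and stored at −20 °C. Feces (0.6 g) homogenized in 50% acetonitrile, sonicated, centrifuged, filtered, then ethyl acetate extraction. Analysed by C18 LC-DAD-MS/MS (gradient 38–80% acetonitrile, 10 mM ammonium acetate, 40 °C), negative ESI.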

[4] = tested on: Liver microsome; experiment: Drug level in rat liver microsomes treated with gambogic acid at 50 uM preincubated for 10 mins followed by UDPGA addition measured after 2 hrs by LC-MS/MS analysis; type: ADME
Summary of the method: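 Rat liver microsomes 1.0 mg/mL pretreated with alamethicin 50 μg/mg protein. GA 50 μM, saccharic acid-1,4-lactone 6 mM, in 0.05 M Tris-HCl pH 7.4. Preincubated 10 min at 37 °C, started with UDPGA (6.0 mM final), run 2 h at 37 °C, duplicate. Quenched with ice-cold acetonitrile. LC-MS/MS in negative ESI with acetonitrile gradient 50–95%.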

[5] = Drug metabolism in Sprague-Dawley rat gut assessed as formation of 10-alpha sulfonic gambogic acid at 4 mg/kg, iv; type: ADME, organism-based; design: dose 4 mg/kg, route intravenous; conditions: in vivo
[6] = Drug metabolism in Sprague-Dawley rat feces assessed as formation of glucuronidation product at 4 mg/kg, iv measured over 24 hrs by LC-DAD-MS/MS analysis; type: ADME, organism-based; design: dose 4 mg/kg, route intravenous; conditions: in vivo
Summary of the method: (§2)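 SD rats (250 ± 20 g), 4 mg/kg GA injection given i.v. via tail vein in 2 mL; feces from four rats pooled 0–24 h, stored -20 °C. Feces (0.6 g) homogenized in acetonitrile-water 50:50, sonicated, centrifuged, filtered, then extracted with ethyl acetate, dried under N2 at 40 °C, reconstituted in mobile phase. Gradient C18 LC, negative-ion ESI MS/MS.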

[7] = Drug excretion in Sprague-Dawley rat feces at 2 mg/kg, iv measured within 48 hrs; type: ADME, organism-based; design: dose 2 mg/kg, route intravenous; conditions: read-out: Drug excretion
[8] = Drug metabolism in Sprague-Dawley rat gut assessed as formation of 10-beta sulfonic gambogic acid at 4 mg/kg, iv; type: ADME, organism-based; design: dose 4 mg/kg, route intravenous; conditions: in vivo
[9] = Drug metabolism in intestine (unknown origin) assessed as 10-beta sulfonic gambogic acid formation; type: ADME, tissue-based
Summary of the method: (§3)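 Intestinal contents from undosed rats homogenized in 5 mL water, spiked with 100 µL of 1.0 mg/mL GA, incubated at 37 °C about 24 h, in duplicate. 1 mL extracted with ethyl acetate. LC-MS/MS in negative ESI with SIM at m/z 709.3.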

[10] = tested on: Plasma; experiment: Drug metabolism in Sprague-Dawley rat plasma assessed as 10-OHGA formation at 4 mg/kg, iv measured over 4 hrs by LC-DAD-MS/MS analysis; type: ADME, organism-based; design: dose 4 mg/kg, route intravenous; conditions: in vivo
Summary of the method: (§4)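 Six SD rats dosed 4 mg/kg GA i.v. via tail vein. Tail-vein blood taken before and 0.033–4 h post-dose into heparinized tubes, centrifuged 3000 × g 10 min at 4 °C, and plasma pooled 0–4 h. 1 mL extracted with 4 mL ethyl acetate, dried under N2 at 40 °C, reconstituted. Isocratic C18 LC (68% acetonitrile), negative-ion ESI MS/MS.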

[11] = tested on: Liver microsome; experiment: Drug metabolism in rat liver microsomes assessed as 9,10-epoxyl-gambogic acid formation at 50 uM preincubated for 10 mins by LC-MS/MS analysis in absence of NADPH; type: ADME; summary of the method: as §1
[12] = Drug metabolism in Sprague-Dawley rat feces assessed as formation of 9,10-epoxyl-gambogic acid at 4 mg/kg, iv measured over 24 hrs by LC-DAD-MS/MS analysis; type: ADME, organism-based; design: dose 4 mg/kg, route intravenous; conditions: in vivo; summary of the method: as §2
[13] = Drug metabolism in Sprague-Dawley rat bile assessed as 10-alpha sulfonic gambogic acid formation of at 4 mg/kg, iv measured over 24 hrs by LC-DAD-MS/MS analysis; type: ADME, organism-based; design: dose 4 mg/kg, route intravenous; conditions: in vivo
Summary of the method: (§5)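 Four SD rats bile-duct cannulated under chloral hydrate anesthesia, allowed 1 h recovery, pre-dose bile taken. Dosed 4 mg/kg GA i.v. Bile collected on ice and pooled 0–24 h, stored -20 °C. Gradient C18 LC (acetonitrile/10 mM ammonium acetate), 40 °C column, negative-ion ESI MS/MS.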

[14] = Drug metabolism in rat liver microsomes assessed as CYP450-mediated 9,10-epoxyl-gambogic acid formation at 50 uM preincubated for 10 mins followed by NADPH addition measured after 1 hr by LC-DAD-MS/MS analysis; type: ADME; summary of the method: as §1
[15] = Drug level in Sprague-Dawley rat feces at 4 mg/kg, iv measured over 24 hrs by LC-MS/MS analysis; type: ADME, organism-based; design: dose 4 mg/kg, route intravenous; conditions: in vivo; summary of the method: as §2
[16] = Drug metabolism in Sprague-Dawley rat bile assessed as formation of 10-beta sulfonic gambogic acid at 4 mg/kg, iv measured over 24 hrs by LC-DAD-MS/MS analysis; type: ADME, organism-based; design: dose 4 mg/kg, route intravenous; conditions: in vivo; summary of the method: as §5
[17] = Drug metabolism in rat liver microsomes assessed as CYP450-mediated 10-OHGA formation at 50 uM preincubated for 10 mins followed by NADPH addition measured after 1 hr by LC-DAD-MS/MS analysis; type: ADME; summary of the method: as §1
[18] = Drug metabolism in Sprague-Dawley rat feces assessed as 10-OHGA formation at 4 mg/kg, iv measured over 24 hrs by LC-DAD-MS/MS analysis; type: ADME, organism-based; design: dose 4 mg/kg, route intravenous; conditions: in vivo; summary of the method: as §2
[19] = tested on: Liver microsome; experiment: Drug metabolism in rat liver microsomes assessed as glucuronidation product formation at 50 uM preincubated for 10 mins followed by UDPGA addition for 2 hrs measured 1 hr post beta-glucuronidase treatment by LC-MS/MS analysis; type: ADME
Summary of the method: (§6)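 Dried UDPGA microsomal incubate reconstituted in 0.1 M Tris pH 6.8. For enzymatic hydrolysis, about 830 units β-glucuronidase, 37 °C for 1 h; control without enzyme. For alkaline hydrolysis, with or without 0.5 M NaOH (10 µL), 2 h at room temperature, then neutralized with acetic acid to about pH 7. Analyzed by LC-MS/MS.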

[20] = Drug metabolism in rat liver microsomes assessed as SULT-mediated sulfonation; type: ADME
[21] = tested on: Liver microsome; experiment: Drug metabolism in rat liver microsomes assessed as glucuronidation product formation at 50 uM preincubated for 10 mins followed by UDPGA addition measured after 2 hrs by LC-MS/MS analysis; type: ADME
Summary of the method: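 GA 50 µM with alamethicin-treated rat liver microsomes 1.0 mg/mL and saccharic acid-1,4-lactone 6 mM in 0.05 M Tris-HCl pH 7.4, pre-incubated 10 min at 37 °C. Started with UDPGA (6.0 mM) and run 2 h at 37 °C. Controls lacked UDPGA or microsomes; duplicate. Acetonitrile quench, gradient LC, negative-ion ESI MS/MS.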

[22] = tested on: Liver microsome; experiment: Drug metabolism in rat liver microsomes assessed as glucuronidation product formation at 50 uM preincubated for 10 mins followed by UDPGA addition for 2 hrs measured 2 hrs post NaOH treatment by LC-MS/MS analysis; type: ADME; summary of the method: as §6
[23] = tested on: Plasma; experiment: Drug level in Sprague-Dawley rat plasma at 4 mg/kg, iv measured over 4 hrs by LC-DAD-MS/MS analysis; type: ADME, organism-based; design: dose 4 mg/kg, route intravenous; conditions: in vivo; summary of the method: as §4
[24] = Drug metabolism in intestine (unknown origin) assessed as 10-alpha sulfonic gambogic acid formation; type: ADME, tissue-based; summary of the method: as §3
[25] = Retention time of the compound in Sprague-Dawley rat bile at 4 mg/kg, iv measured over 24 hrs by LC-DAD-MS/MS analysis; type: ADME, organism-based; design: dose 4 mg/kg, route intravenous; conditions: in vivo; summary of the method: as §5
[26] = Drug level in Sprague-Dawley rat urine at 4 mg/kg, iv measured over 24 hrs by LC-DAD-MS/MS analysis; type: ADME, organism-based; design: dose 4 mg/kg, route intravenous; conditions: in vivo
Summary of the method: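 Urine collected from four SD rats and pooled 0–24 h after 4 mg/kg GA i.v. via tail vein; stored -20 °C until LC-MS/MS analysis (negative-ion ESI).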

Compound: CC(C)=CCC[C@]1(C)C=Cc2c(O)c3c(c(CC=C(C)C)c2O1)O[C@]12[C@H]4C[C@H](C(=O)[C@]1(C/C=C(/C)C(=O)O)OC4(C)C)C1OC12C3=O (stereo not given in full)
- Retention_time [1]: 43.8 min
- Drug metabolism [2]: metabolite_detected
- Drug metabolism [3]: metabolite_detected

Compound: CC(C)=CCC[C@]1(C)C=Cc2c(O)c3c(c(CC=C(C)C)c2O1)O[C@]12C(=C[C@@H]4C[C@H]1C(C)(C)O[C@@]2(C/C=C(/C)C(=O)O)C4=O)C3=O [GAMBOGIC ACID]
- Drug metabolism [5]: metabolite_detected
- Drug metabolism [6]: metabolite_detected
- dose excreted at 48 h [7]: 1.04%
- Drug metabolism [8]: metabolite_detected
- Drug metabolism [9]: metabolite_detected
- Drug metabolism [10]: metabolite_detected
- Drug metabolism [11]: metabolite_not_detected
- Drug metabolism [12]: metabolite_detected
- Drug metabolism [13]: metabolite_not_detected
- Drug metabolism [14]: metabolite_detected
- Drug uptake [15]: Active
- Drug metabolism [16]: metabolite_not_detected
- Drug metabolism [17]: metabolite_detected
- Drug metabolism [18]: metabolite_detected
- Drug metabolism [19]: metabolite_not_detected
- Drug metabolism [20]: metabolite_not_detected
- Drug metabolism [21]: metabolite_detected
- Drug metabolism [22]: metabolite_not_detected
- Drug uptake [23]: Active
- Drug metabolism [24]: metabolite_detected
- Retention_time [25]: 44.8 min
- Drug uptake [26]: Not Active

Second part, the compound after the results:

- Retention_time [1]: 40.3 min
Compound: CC(C)=CCC[C@]1(C)C=Cc2c(O)c3c(c(CC=C(C)C)c2O1)O[C@]12C(=C[C@@H]4C[C@H]1C(C)(C)O[C@@]2(C/C=C(/C)C(=O)O[C@@H]1O[C@H](CO)[C@@H](O)[C@H](O)[C@H]1O)C4=O)C3=O

- Retention_time [1]: 39 min
Compound: CC(C)=CCC[C@]1(C)C=Cc2c(O)c3c(c(CC=C(C)C)c2O1)O[C@]12[C@H]4C[C@H](C(=O)[C@]1(C/C=C(/C)C(=O)O[C@@H]1O[C@H](CO)[C@@H](O)[C@H](O)[C@H]1O)OC4(C)C)C1OC12C3=O (stereo not given in full)

- Drug metabolism [4]: metabolite_detected
- Retention_time [1]: 23.6 min
- Drug metabolism [3]: metabolite_detected
Compound: CC(C)=CCC[C@]1(C)C=Cc2c(O)c3c(c(CC=C(C)C)c2O1)O[C@]12C(=C[C@@H]4C[C@H]1C(C)(C)O[C@@]2(C/C=C(/C)C(=O)O[C@@H]1O[C@H](C(=O)O)[C@@H](O)[C@H](O)[C@H]1O)C4=O)C3=O
